Experimental data taken from PubChem BioAssay.
Unmarked numbers belong to inactive results. Inconclusive results are not listed. Active and inactive are the calls of the source.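 Rule for the calls, unless noted: active = viability increase at or above a cutoff of the median across tested compounds plus 3 SD (cut at about 8.5% in these data, passing the limit was not always enough); inconclusive = some gains above the cutoff, reason not given; inactive = the rest.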

Assays:
[1] = S. cerevisiae growth inhibition in permissive medium (OD615), pilot counter-assay for S. cerevisiae lifespan shortening project, permissive growth control (AID 705;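 active = growth inhibition above 25% in both replicates, a cutoff set 3 SD above the mean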); settings: OD615, 24 h, at 10 µM, hits give high values
How it was run: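 System: S. cerevisiae with engineered DeaD lifespan system. Medium: SC raffinose/galactose permissive medium. Doses: single compound dose of 10 µM, 0.25% DMSO final. Schedule: 24 h exposure, 30 °C. Measured by: OD615 turbidity read. Read-out: growth inhibition.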

[2] = S. cerevisiae growth inhibition in restrictive medium, OD615, pilot screen, restrictive growth control, yeast lifespan reduction project (AID 706;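 active = growth inhibition above a set limit, 3 SD over mean compound inhibition, in both replicates, cut at about 43% in these data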;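 note: modified DeaD lifespan yeast strain shifted to restrictive glucose medium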); settings: OD615, 48 h, at 10 µM, hits give high values
How it was run: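 Assay system – genetically modified Saccharomyces cerevisiae, DeaD replicative lifespan assay strain · Medium – CSMM-D glucose medium · Doses – 10 µM compound, 0.25% DMSO · Times – 4 h pre-incubation, 48 h exposure at 30 °C · Signal – optical density at 615 nm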

[3] = doxorubicin toxicity protection in MRP-1 cells – H69AR cells, CellTiter-Glo, duplicate, MRP-1 activator project, pilot screen (AID 807); settings: H69AR viability with doxorubicin, CellTiter-Glo luminescence; at 10 µM; hits give high values;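 note: compound pretreatment 18-22 h then 72 h combined with doxorubicin; 0% = doxorubicin alone and 100% = vehicle without doxorubicin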
[4] = viability of HCT116 without oncogenic beta-catenin – human colon tumor cells, pilot screen (AID 823;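 active = cell viability at or below a set limit in both duplicate runs, the limit being the all-compound median minus 4 SD, cut at about 23% in these data, passing the limit was not always enough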;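 note: 0% = wells killed by 20 µM Hyamine and 100% = untreated DMSO cell wells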); settings: HCT116 beta-catenin knockout viability, CellTiter-Glo, 60 h; at 10 µM; hits give low values
[5] = viability of PTEN-null HCT116 cells – cell-based, HCT116 clonal line, CellTiter-Glo, pilot screen (AID 824;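 active = viability at or below 27.92% in each of two runs, the all-compound median minus 4 SD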;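 note: 0% = 20 µM Hyamine control and 100% = vehicle cell control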); settings: HCT116 PTEN-deleted viability, 60 h, at 10 µM, hits give low values
[6] = RAM pathway blockade in budding yeast – dse1pr::URA3 reporter, 5-FOA selection, pilot screen (AID 869;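 active = inhibition over a set limit, the all-compound mean plus 3 SD, in both replicate runs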;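 note: 0% = DMSO wells with no growth and 100% = 10 µM 1-NA-PP1 with full growth; RAM network block rescues cells from 5-FOA so hits raise OD615 growth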); settings: S. cerevisiae dse1pr::URA3 5-FOA growth, OD615, 2 d; at 10 µM; hits give high values; strain carries analog-sensitive mutant Cbk1 kinase
[7] = RAM signaling pathway blockade in yeast – S. cerevisiae, Pdr1DBD-CYC8 efflux-inhibited sensitized strain, primary screen (AID 1298;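 active = RAM network inhibition above 8.4% in each of two replicates, 3 SD over the compound average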;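 note: 0% = DMSO untreated cells without growth and 100% = 10 µM 1-NA-PP1 full growth; higher means more yeast growth rescued from 5-FOA killing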); settings: S. cerevisiae cbk1-as DSE1-URA3 strain, 5-FOA growth OD615, 2 d; at 50 µM; hits give high values

For `C=CCn1c2ccccc2c2nnc(SCN3C(=O)c4ccccc4C3=O)nc21`, the growth inhibition [1] was 7.65%, the growth inhibition [2] was 48.4% (active) and the viability increase [3] was -4.7%. For the same compound, the viability [4] was 100%, the viability [5] was 93.7% and the inhibition [6] was 3.45%. It also gave an RAM network inhibition [7] of 4.65%.
Work on `COc1ccc(C)cc1NC(=O)CN(c1ccccc1F)S(C)(=O)=O` yielded a growth inhibition [1] of -8.48%, a growth inhibition [2] of -0.695% and a viability increase [3] of -1.51%. For the same compound, the viability [4] was 94.6%, the viability [5] was 103% and the inhibition [6] was -0.63%. For the same compound, the RAM network inhibition [7] was 0.32%.
`CCCOc1ccc(C(=O)NCc2ccco2)cc1` showed a growth inhibition [1] of -13.1%, a growth inhibition [2] of -4.49% and a viability increase [3] of -1.42%. For the same compound, the viability [4] was 98%, the viability [5] was 93.5% and the inhibition [6] was 0.43%. The RAM network inhibition [7] was 2.65%.
In the case of `Cc1ccc(C)c(N2CCN(CC(=O)Nc3ccc4[nH]c(=O)[nH]c4c3)CC2)c1`, the growth inhibition [1] is reported as -13.7%, the growth inhibition [2] is reported as -14.9% and the viability increase [3] is reported as -5.54%. It also gave a viability [4] of 92.9%, a viability [5] of 89.1% and an inhibition [6] of 0.03%. The RAM network inhibition [7] was 1.87%.
`CCOC(=O)N1CCN(c2c(N3CCOCC3)c(=O)c2=O)CC1` showed a growth inhibition [1] of 1.49%, a growth inhibition [2] of -13.2% and a viability increase [3] of 0.58%. It also gave a viability [4] of 106%, a viability [5] of 97.2% and an inhibition [6] of 2.57%. The RAM network inhibition [7] was -0.73%.
Work on `COc1cccc(NC(=O)c2cccnc2)c1` yielded a growth inhibition [1] of -5.19%, a growth inhibition [2] of 7.85% and a viability increase [3] of 1.59%. The viability [4] was 100%, the viability [5] was 87.2% and the inhibition [6] was 0.55%. The RAM network inhibition [7] was 3.7%.
For `CCCOc1ccc(C(=O)NCCC(=O)NCCCC(=O)OCC)cc1`, the growth inhibition [1] was -14.6%, the growth inhibition [2] was -20.7% and the viability increase [3] was 0.2%. For the same compound, the viability [4] was 91.8%, the viability [5] was 104% and the inhibition [6] was 1.34%. It also gave an RAM network inhibition [7] of 0.47%.
`COc1cccc(N2C(=O)C3ON(c4ccccc4)C(c4cccs4)C3C2=O)c1` (stereo unspecified) showed a growth inhibition [1] of -13%, a growth inhibition [2] of 15.5% and a viability increase [3] of -0.83%. The viability [4] was 107%, the viability [5] was 97.8% and the inhibition [6] was 2.65%. It also gave an RAM network inhibition [7] of 4.23%.
For `CCC1CCCCN1C(=O)CSc1nnc(-c2cccc(Cl)c2)o1` (stereo unspecified), the growth inhibition [1] was 8.15%, the growth inhibition [2] was 46.1% (active) and the viability increase [3] was -3.24%. For the same compound, the viability [4] was 86.8%, the viability [5] was 91.5% and the inhibition [6] was 1.4%. The RAM network inhibition [7] was 1.06%.
Compound `CC(=O)N(c1c(C)n(C)n(-c2ccccc2)c1=O)C1(C(=O)NC2CCCC2)CCCCC1` has a growth inhibition [1] of -1.1%, a growth inhibition [2] of -19% and a viability increase [3] of -1.56%. It also gave a viability [4] of 95.1%, a viability [5] of 95.8% and an inhibition [6] of 0.27%. For the same compound, the RAM network inhibition [7] was -1.24%.
In the case of `Cc1cc(C)n(-c2nc3ccccc3c3nc(C)nn23)n1`, the growth inhibition [1] is reported as -10.5%, the growth inhibition [2] is reported as -2.51% and the viability increase [3] is reported as -0.57%. It also gave a viability [4] of 104%, a viability [5] of 101% and an inhibition [6] of 0.195%. The RAM network inhibition [7] was 4.75%.
`O=C(Cc1cccs1)N1CCN(c2ccccn2)CC1` gave a growth inhibition [1] of -2.47%, a growth inhibition [2] of -11.1% and a viability increase [3] of -0.45%. For the same compound, the viability [4] was 93.5%, the viability [5] was 98% and the inhibition [6] was 0.735%. The RAM network inhibition [7] was 2.55%.
In the case of `COc1ccc(S(=O)(=O)N2CCC(C(=O)N3CCc4ccccc4C3)CC2)cc1`, the growth inhibition [1] is reported as 11.1%, the growth inhibition [2] is reported as -10.1% and the viability increase [3] is reported as -5.43%. The viability [4] was 93.5%, the viability [5] was 85% and the inhibition [6] was 0.13%. For the same compound, the RAM network inhibition [7] was 2.53%.
For `CCOc1ccccc1C1CC(c2ccc(F)cc2)Nc2nc(N)nn21` (stereo unspecified), the growth inhibition [1] was -2.63%, the growth inhibition [2] was 6.8% and the viability increase [3] was 1.61%. For the same compound, the viability [4] was 89.2%, the viability [5] was 90.1% and the inhibition [6] was 0.785%. For the same compound, the RAM network inhibition [7] was 2.07%.
For `O=C(CSc1ccccn1)c1ccc2c(c1)OCO2`, the growth inhibition [1] was -3.07%, the growth inhibition [2] was 9.94% and the viability increase [3] was -0.21%. For the same compound, the viability [4] was 99.2%, the viability [5] was 96.2% and the inhibition [6] was 0.92%. For the same compound, the RAM network inhibition [7] was 2.86%.
Compound `CCOC(=O)c1cc2c(n(-c3ccc(C)cc3)c1=O)CCCC2=O` has a growth inhibition [1] of -9.02%, a growth inhibition [2] of -16.6% and a viability increase [3] of -3.28%. The viability [4] was 99.3%, the viability [5] was 94.8% and the inhibition [6] was 0.59%. The RAM network inhibition [7] was 2.29%.
Compound `Cc1c(C#N)c2ncn(Cc3ccccc3)c(=O)c2n1-c1ccccc1` has a growth inhibition [1] of -19.7%, a growth inhibition [2] of -0.37% and a viability increase [3] of -3.74%. For the same compound, the viability [4] was 81.1%, the viability [5] was 83.8% and the inhibition [6] was 0.47%. It also gave an RAM network inhibition [7] of 4.19%.
`COc1ccc(S(=O)(=O)Cc2ccc(C(=O)NCc3cccnc3)o2)cc1` gave a growth inhibition [1] of -4.57%, a growth inhibition [2] of -10.1% and a viability increase [3] of -5%. The viability [4] was 88.2%, the viability [5] was 84% and the inhibition [6] was 1%. The RAM network inhibition [7] was 3.45%.
`CCOC(=O)c1ccc(NC(=O)C2CCN(S(=O)(=O)c3ccccc3)CC2)cc1` showed a growth inhibition [1] of -12.1%, a growth inhibition [2] of -10.7% and a viability increase [3] of -2.54%. For the same compound, the viability [4] was 66.4%, the viability [5] was 70.2% and the inhibition [6] was 1.47%. The RAM network inhibition [7] was 6.37%.
Work on `CC(C)CC(NS(=O)(=O)c1ccc2c(c1)oc(=O)n2C)C(=O)NCc1cccnc1` (stereo unspecified) yielded a growth inhibition [1] of -0.43%, a growth inhibition [2] of 15.8% and a viability increase [3] of -0.08%. The viability [4] was 112%, the viability [5] was 98.9% and the inhibition [6] was 1.82%. For the same compound, the RAM network inhibition [7] was 0.99%.
For `O=C(NCC1CCCO1)c1nnc(Cc2ccc(F)cc2)o1` (stereo unspecified), the growth inhibition [1] was -12.6%, the growth inhibition [2] was 10.5% and the viability increase [3] was -0.18%. It also gave a viability [4] of 98.4%, a viability [5] of 99.4% and an inhibition [6] of 0.085%. The RAM network inhibition [7] was 1.47%.
In the case of `O=C1c2ccccc2C(O)N1Cc1ccc2c(c1)OCO2` (stereo unspecified), the growth inhibition [1] is reported as 4.13%, the growth inhibition [2] is reported as -0.895% and the viability increase [3] is reported as -0.74%. The viability [4] was 103%, the viability [5] was 106% and the inhibition [6] was 0.38%. For the same compound, the RAM network inhibition [7] was 1.6%.
With `N#CCCN1CCN(S(=O)(=O)c2ccc(S(=O)(=O)N3CCCCCC3)cc2)CC1` the growth inhibition [1] was 1.57%, the growth inhibition [2] was -16.9% and the viability increase [3] was -2.09%. The viability [4] was 97.4%, the viability [5] was 94.3% and the inhibition [6] was 0.525%. For the same compound, the RAM network inhibition [7] was 11.9%.
